Test system: HCV core protein (core106) dimerization, Hepatitis C virus
Experiment: disruption of HCV core self-association – biochemical, AlphaScreen luminescence, single dose 15 µM, powder samples, late-stage follow-up (AID 651576)
Conditions: AlphaScreen GST/Flag-core106 dimerization, at 15 µM, hits give high values
How it was run: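 Assay system: HCV core106 dimerization between GST-tagged and Flag-tagged core106 proteins. Dosing: single nominal test compound dose of 15 µM. Incubation: 1 h protein preincubation at room temperature, then 1 h per bead addition. Detection: AlphaScreen luminescence. Evaluation: percent inhibition of AlphaScreen signal versus uninhibited protein-only wells.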

Cc1ccc(Cc2c(C)nc3nc(SCC(=O)NCCN4CCOCC4)nn3c2C)cc1
inhibition: 60%

Cc1ccc(Cc2c(C)nc3nc(SCC(=O)NC4CCC(NC(=O)CSc5nc6nc(C)c(Cc7ccc(C)cc7)c(C)n6n5)CC4)nn3c2C)cc1 (stereo not drawn)
inhibition: 92%

Cc1ccc(Cc2c(C)nc3nc(SCC(=O)NCCNC(=O)CSc4nc5nc(C)c(Cc6ccc(C)cc6)c(C)n5n4)nn3c2C)cc1
inhibition: 52%

Reference: PubChem BioAssay AID651576 (The Scripps Research Institute Molecular Screening Center, 2012)
